Activity calls are given as the source filed them. The rule behind the calls is not given here.
Key:
[1] = molecular target: T1, Aminopeptidase N (Sus scrofa) (UniProt P15145); test: Inhibition of porcine APN using fluorogenic substrate H-Leu-AMC measured for 1 h rat 100 uM relative to control
T1 sequence (whole entry): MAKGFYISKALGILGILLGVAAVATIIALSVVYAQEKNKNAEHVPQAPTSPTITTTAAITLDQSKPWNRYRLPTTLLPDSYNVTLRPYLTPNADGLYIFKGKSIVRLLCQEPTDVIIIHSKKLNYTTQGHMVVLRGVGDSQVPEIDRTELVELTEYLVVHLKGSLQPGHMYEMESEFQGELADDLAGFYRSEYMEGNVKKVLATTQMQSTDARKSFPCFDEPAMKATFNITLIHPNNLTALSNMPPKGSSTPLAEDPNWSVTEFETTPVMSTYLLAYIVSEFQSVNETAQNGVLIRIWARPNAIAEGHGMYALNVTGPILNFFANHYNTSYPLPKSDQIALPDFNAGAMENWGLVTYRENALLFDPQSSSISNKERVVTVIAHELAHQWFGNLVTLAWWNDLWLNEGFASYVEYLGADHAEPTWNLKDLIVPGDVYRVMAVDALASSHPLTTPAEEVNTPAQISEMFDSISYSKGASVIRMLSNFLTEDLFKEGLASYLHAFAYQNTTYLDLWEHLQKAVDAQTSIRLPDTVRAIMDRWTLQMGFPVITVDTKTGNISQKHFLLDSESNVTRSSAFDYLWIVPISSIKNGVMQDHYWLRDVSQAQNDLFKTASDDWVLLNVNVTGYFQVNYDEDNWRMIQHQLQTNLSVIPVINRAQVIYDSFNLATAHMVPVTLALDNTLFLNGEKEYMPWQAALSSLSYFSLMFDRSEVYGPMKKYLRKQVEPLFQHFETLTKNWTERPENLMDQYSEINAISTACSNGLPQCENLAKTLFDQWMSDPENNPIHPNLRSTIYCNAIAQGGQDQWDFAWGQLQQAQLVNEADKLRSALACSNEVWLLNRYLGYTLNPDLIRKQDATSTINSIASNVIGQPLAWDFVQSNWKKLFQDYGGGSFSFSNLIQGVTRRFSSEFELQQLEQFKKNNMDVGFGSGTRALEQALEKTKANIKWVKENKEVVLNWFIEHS

Aminopeptidase N = molecular target: T2, Aminopeptidase N (Sus scrofa, UniProt P15145); test: Inhibition of porcine APN using fluorogenic substrate H-Leu-AMC measured for 1 hr
T2 sequence (P15145 whole entry): T1 sequence (whole entry)

Bacteria [2] = test: Binding affinity to bacterial VIM-2 (unknown origin) assessed as change in enthalpy by isothermal calorimetric assay
Method in brief: (§1)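 ITC at 25 °C. VIM-2 at 19 μM in 10 mM HEPES-NaOH, 0.15 M NaCl, pH 7.5 with DMSO matched to 1%, titrated with compound at 200 μM: one 0.5 μL injection, then 19 × 2 μL at 150 s intervals. Buffer dilution heats subtracted. Nonlinear fit gives n, Ka and ΔH°; values regarded as apparent.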

Bacteria [3] = test: Inhibition of bacterial IMP-1 (unknown origin) expressed in Escherichia coli EXPRESS BL21(DE3) assessed as inhibition constant by measuring rate of substrate hydrolysis at 100 uM by UV-visible spectrophotometry relative to control
Method in brief: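 Reporter-substrate assay with purified MBL (1–70 nM final) in 50 mM HEPES pH 7.5 at 30 °C. […] Inhibitor 0.5–1000 μM final. Ki derived from the v0/vi vs [I] slope assuming competitive inhibition, or from a Dixon plot. Ki given when inhibition >70%, otherwise % inhibition at 100 μM. Triplicate.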

Klebsiella pneumoniae [4] = test: Antimicrobial activity against blaVIM-4-producing multidrug-resistant Klebsiella pneumoniae VA-416/02 clinical isolate assessed as meropenem MIC using cation-adjusted Mueller-Hinton broth at 1 ug/ml by broth microdilution method (reference value: […] ug/ml); assay type: functional; details: dose 1 µg/ml
Method in brief: (§2)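 Checkerboard broth microdilution in cation-supplemented Mueller–Hinton broth, inoculum 5×10^4 CFU/well, per CLSI. […] The average fractional inhibitory concentration index was computed from the checkerboard.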

[5] = Chelation of Zn(II) in bacterial VIM-2 (unknown origin) by isothermal calorimetric assay; method in brief: as §1
Klebsiella pneumoniae [6] = test: Antimicrobial activity against blaVIM-1-producing multidrug-resistant Klebsiella pneumoniae 7023 clinical isolate assessed as meropenem MIC using cation-adjusted Mueller-Hinton broth at 32 ug/ml by broth microdilution method (reference value: […] ug/ml); assay type: functional; details: dose 32 µg/ml; method in brief: as §2
Bacteria [7] = test: Inhibition of bacterial NDM-1 (unknown origin) assessed as Zn(II) content in protein at 48 uM at 48 uM by overnight equilibrium dialysis
Method in brief: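 VIM-2 or NDM-1 (3 μM final) in 50 mM HEPES pH 7.5 mixed with compound at 0–48 μM. Incubated 1 h on ice, then dialysed overnight at 4 °C against 50 mM HEPES pH 7.5. Zn(II) content measured by atomic absorption at 213.86 nm against a zinc standard curve. Each point averages three samples.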

[8] = Binding affinity to Zn(II) assessed as dissociation constant by isothermal calorimetric assay
Bacteria [9] = test: Binding affinity to bacterial VIM-2 (unknown origin) assessed as change in entropy by isothermal calorimetric assay; method in brief: as §1
Escherichia coli = test: Antimicrobial activity against blaNDM-1-producing multidrug-resistant Escherichia coli SI-004 clinical isolate assessed as meropenem MIC using cation-adjusted Mueller-Hinton broth at 8 ug/ml by broth microdilution method (reference value: 64 ug/ml); assay type: functional; details: dose 8 µg/ml; method in brief: as §2
Klebsiella pneumoniae [10] = test: Antimicrobial activity against blaVIM-1-producing multidrug-resistant Klebsiella pneumoniae 7023 clinical isolate assessed as meropenem MIC using cation-adjusted Mueller-Hinton broth at 2 ug/ml by broth microdilution method (reference value: […] ug/ml); assay type: functional; details: dose 2 µg/ml; method in brief: as §2
[11] = Chelation of Zn(II) in bacterial NDM-1 (unknown origin) by isothermal calorimetric assay
[12] = Binding affinity to Zn(II) assessed as change in enthalpy by isothermal calorimetric assay
Klebsiella pneumoniae [13] = test: Antimicrobial activity against blaVIM-4-producing multidrug-resistant Klebsiella pneumoniae VA-416/02 clinical isolate assessed as meropenem MIC using cation-adjusted Mueller-Hinton broth at 16 ug/ml by broth microdilution method (reference value: […] ug/ml); assay type: functional; details: dose 16 µg/ml; method in brief: as §2
Klebsiella pneumoniae [14] = test: Antimicrobial activity against blaVIM-4-producing multidrug-resistant Klebsiella pneumoniae VA-416/02 clinical isolate assessed as meropenem MIC using cation-adjusted Mueller-Hinton broth at 2 ug/ml by broth microdilution method (reference value: […] ug/ml); assay type: functional; details: dose 2 µg/ml; method in brief: as §2
Bacteria [15] = test: Inhibition of bacterial VIM-2 (unknown origin) assessed as decrease in Zn(II) content in protein at 50 uM by native MS analysis
Method in brief: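 Purified VIM-2 or NDM-1 was given 2 mM TCEP and 2 equiv ZnCl2, incubated 1 h, and dialysed overnight into 100 mM ammonium acetate pH 7.5. Enzyme at 10 μM was then incubated 5 min with 50 μM compound. Positive-mode nanoESI on an Orbitrap, scanning m/z 1000–4000. Species assigned from deconvoluted masses.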

Cc1[nH]cnc1CN(Cc1c[nH]cn1)[C@@H](CCCn1c(-c2ccccc2)n[nH]c1=S)C(=O)O
inhibition [1]: 58%

O=C(O)[C@H](CCn1c(-c2ccccc2)n[nH]c1=S)N(Cc1c[nH]cn1)Cc1c[nH]cn1
IC50 (Aminopeptidase N): 27 µM

O=C(O)[C@H](CCCn1c(-c2ccc3ccccc3c2)n[nH]c1=S)N(Cc1c[nH]cn1)Cc1c[nH]cn1
IC50 (Aminopeptidase N): 16 µM

O=C(O)[C@H](CCCn1c(-c2ccccc2)n[nH]c1=S)N(Cc1c[nH]cn1)Cc1c[nH]cn1
deltaH (Bacteria [2]): -9.8 kcal/mol
inhibition (Bacteria [3]): 40%
MIC (Klebsiella pneumoniae [4]): 8 µg/mL
Activity [5]: Active
MIC (Klebsiella pneumoniae [6]): 0.03 µg/mL
Activity (Bacteria [7]): 1.09 equiv
Kd [8]: 10 nM
IC50 (Aminopeptidase N): 30 µM
TdeltaS (Bacteria [9]): -1.4 kcal/mol
MIC (Escherichia coli): 32 µg/mL
MIC (Klebsiella pneumoniae [10]): 4 µg/mL
Activity [11]: Active
deltaH [12]: 5 kcal/mol
MIC (Klebsiella pneumoniae [13]): 0.06 µg/mL
MIC (Klebsiella pneumoniae [14]): 4 µg/mL
inhibition (Bacteria [15]): Active

O=C(O)[C@H](CCCn1c(-c2ccccc2)n[nH]c1=S)N(Cc1ccccn1)Cc1ccccn1
inhibition (Bacteria [3]): < 30%
Activity [5]: inactive
Activity (Bacteria [7]): 1.09 equiv
Kd [8]: 10 nM
Activity [11]: inactive
deltaH [12]: 6 kcal/mol
inhibition [1]: 30%
inhibition (Bacteria [15]): Active

— ChEMBL document CHEMBL5236609, “Optimization of 1,2,4-Triazole-3-thiones toward Broad-Spectrum Metallo-β-lactamase Inhibitors Showing Potent Synergistic Activity on VIM- and NDM-1-Producing Clinical Isolates” (J Med Chem, 2022)
